# Bioassay records from PubChem.
# hDAT+cocaine – changed human dopamine transporter uptake under cocaine IC80; LLC-PK1 hDAT cells, [14C]-dopamine uptake with cocaine IC80; actives deviate in either direction; B-score at 10 µM; 110,000 compounds, 1.3% hits; Q01959;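 active means Z score or B-score, a plate-position-corrected score, falls beyond the plate's 99.7% confidence bounds, in either direction; inactive means both scores lie inside the 99.7% bounds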
# MMP-13 inhibitor – MMP13 (human) collagenase inhibition; P45452; MMP-13 fTHP FRET cleavage, Mca fluorescence; inhibition, % at 4 µM; 65,000 compounds, 0.07% hits;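 active means inhibition above the mean of compound-free control plate wells plus 3 SD, cut at about 14% in these data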
# AP ELISA ortho – orthogonal test for alternative complement pathway inhibitors; 62,000 compounds, 0.08% hits; Human serum alternative complement pathway, LPS-coated ELISA, C3 deposition; tested in compound mixtures; inhibition, % at 5 µM;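 active means inhibition above 30% in each of the two pooled mixtures holding the compound, so the lower value exceeds 30%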
#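 Assay system: human serum alternative complement pathway, C3 deposition on LPS-coated wells; Dosing: 5 µM per compound in ten-compound mixtures; Detection: Anti-C3 ELISA, OD 450 nm; Buffer or medium: Mg2+-EGTA GVB++ buffer containing human serum at 1:15 dilution; Timing: 1 h at 37 °C; Replication: two different pools per compound.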
# D1 allo mod – allosterically modulates the human D1 dopamine receptor. HEK293 D1, CRE-luciferase, dopamine EC30 potentiation; actives deviate in either direction. B-score at 10 µM. 58,000 compounds, 5.9% hits. AID 641;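 active means luminescence count or its row- and column-corrected plate score outside the 99.7% band of the plate's sample wells, on either side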
# Target sequence (P21728 whole entry, looked up): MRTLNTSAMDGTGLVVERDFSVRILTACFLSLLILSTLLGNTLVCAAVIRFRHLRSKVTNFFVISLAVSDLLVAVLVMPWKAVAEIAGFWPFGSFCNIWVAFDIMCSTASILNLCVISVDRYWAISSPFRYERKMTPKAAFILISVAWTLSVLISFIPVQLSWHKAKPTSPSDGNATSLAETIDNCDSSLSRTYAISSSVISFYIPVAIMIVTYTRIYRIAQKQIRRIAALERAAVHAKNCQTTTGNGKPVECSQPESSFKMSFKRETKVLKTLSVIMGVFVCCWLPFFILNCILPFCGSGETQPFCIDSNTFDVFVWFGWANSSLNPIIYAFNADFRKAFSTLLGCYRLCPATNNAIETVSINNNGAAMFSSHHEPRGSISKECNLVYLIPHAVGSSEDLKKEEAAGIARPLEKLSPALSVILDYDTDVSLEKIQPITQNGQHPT
# Candida biofilm – kills Candida albicans biofilms | inhibition, % at 6 µM | C. albicans biofilm + clotrimazole, Alamar Blue | 85,000 compounds, 0.14% hits;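 active means inhibition above 20%; inactive means inhibition below 20%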;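 further: preformed 24 hr biofilms exposed to compound for 48 hr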
# D1 mod confirm – confirmation of human D1 dopamine receptor allosteric modulators | shares compounds with D1 allo mod | 2,200 compounds, 88% hits | luminescence at 10 µM | HEK293 D1 CRE-luciferase, dopamine EC30 potentiation; stronger effect = higher value | AID 642;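 active means luminescence in either of two replicates above the same-plate mean plus 3 SD of the low-dose dopamine control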
# D1 no dopamine – secondary test of D1 modulators: activity without dopamine. luminescence at 10 µM. AID 646. HEK293 D1 CRE-luciferase, luminescence, no dopamine; stronger effect = higher value. 1,900 compounds, 0.8% hits. shares compounds with D1 allo mod; in the data active means luminescence above about 3900
# Isoprot counter – alters isoproterenol CRE-luciferase response in HEK293 cells; shares compounds with D1 allo mod; luminescence at 10 µM; 2,200 compounds, 63% hits; HEK293 D1 CRE-luciferase, isoproterenol EC30 counter-screen; stronger effect = higher value;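 active means luminescence in either replicate above plate mean of wells with a partly effective reference agonist dose plus 3 SD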;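 further: isoproterenol raises cAMP through native beta-adrenoceptor Gs so signal bypasses D1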
# Numbers stand for hits; n = inactive; x = not tested or not shown. This excerpt belongs to a sample that is enriched for hits.
SMILES,hDAT+cocaine,MMP-13 inhibitor,AP ELISA ortho,D1 allo mod,Candida biofilm,D1 mod confirm,D1 no dopamine,Isoprot counter
COC/C=C1\CN2C3C[C@@H]1[C@H]1COC4=Nc5cc(OC)c(OC)c(OC)c5[C@@]43C[C@@H]12,n,x,x,x,x,x,x,x
CC(C)[C@H]1C(=O)N2CCC[C@H]2[C@]2(O)O[C@](NC(=O)[C@@H]3C=C4c5cccc6[nH]cc(c56)C[C@H]4N(C)C3)(C(C)C)C(=O)N12,n,n,n,37,x,25260,20144,39792
COC(=O)C1=C(c2ccc(S(C)(=O)=O)cc2)C[C@@H]2CC[C@H]1N2C(=O)N1CCCCC1,n,x,x,x,x,x,x,x
CC[C@H]1CN(C)CCc2c([nH]c3ccccc23)C(=O)C[C@@H]1/C(=C\OC)C(=O)OC,n,x,x,x,x,x,x,x
O=C1CN=C(c2ccccc2)c2oc3ccc(Br)cc3c2N1,n,n,x,7.4,n,15276,x,4176
COC(=O)C1=C(c2cc3ccccc3s2)C[C@@H]2CC[C@H]1N2C(=O)N1CCOCC1,n,x,x,x,x,x,x,x
CC(C)[C@@]1(NC(=O)[C@@H]2C[C@@H]3c4cccc5[nH]cc(c45)C[C@H]3N(C)C2)O[C@@]2(O)[C@@H]3CCCN3C(=O)[C@H](Cc3ccccc3)N2C1=O,3.6,n,n,36,n,27264,22332,30404
COC(=O)C1=C(c2ccc(S(C)(=O)=O)cc2)C[C@@H]2CC[C@H]1N2C(=O)NC(C)C,n,x,x,x,x,x,x,x
O=C(CCN1C(=O)COc2ccccc21)N1CCC2(CC1)OCCO2,n,n,n,3.8,n,n,x,n
O=C1CN=C(c2ccc(Br)cc2)c2oc3ccccc3c2N1,n,x,x,x,x,x,x,x
COC(=O)c1c(C)[nH]c(C(=O)C(Cc2ccccc2)N(C)C)c1C (centres undefined),n,n,n,9.7,n,n,n,n
CN1C(=O)c2ccccc2Sc2ccc(C(=O)N3CCC4(CC3)OCCO4)cc21,x,n,n,9.6,n,n,x,n
c1ccc(-c2nnc(C3CC(c4cccnc4)=NO3)o2)cc1 (centres undefined),n,x,x,x,x,x,x,x
CCC1(CC)C(=O)NC(=NCCc2c[nH]c3ccccc23)NC1=O,n,n,n,4.8,n,6976,n,n
CC(C)[C@@]1(NC(=O)[C@@H]2C=C3c4cccc5[nH]cc(c45)C[C@H]3N(C)C2)O[C@@]2(O)[C@@H]3CCCN3C(=O)[C@H](Cc3ccccc3)N2C1=O,x,n,n,34,n,18320,19392,36764
Fc1ccc(NC2=NCCS2)cc1Cl,n,n,n,4.1,n,11272,n,n
COc1ccccc1NC1=NCCS1,n,x,x,x,n,x,x,x
CCOC(=O)c1c(C)n(Cc2ccccc2)c2ccc(OCC(O)Cn3nc(C)cc3C)cc12 (centres undefined),n,x,x,x,n,x,x,x
CCN1CCN(c2nc3ccccc3s2)CC1,n,x,x,x,n,x,x,x
CCCCn1c(O)c(C(C)=NC(C)c2ccccc2)c(=O)[nH]c1=O (centres undefined),n,n,n,9.7,n,17520,n,3888
COC(=O)C1=C(c2cc3ccccc3s2)C[C@@H]2CC[C@H]1N2C(=O)NCCS(C)=O (some centres undefined),n,x,x,x,x,x,x,x
O=[N+]([O-])c1ccc2nc(N3CCNCC3)ccc2c1,n,x,x,x,x,x,x,x
CC(=O)c1cccc(NC2=NCC(C)S2)c1 (centres undefined),n,n,n,5.6,n,8688,n,3220
O=C(O)[C@H]1C[C@@H]1[C@H](NP(=O)(c1ccccc1)c1ccccc1)c1ccccc1,n,x,x,x,x,x,x,x
CCCCn1c(=O)c(C(=O)Nc2cnccn2)c(O)c2ccccc21,n,n,n,6.8,n,8352,n,n
SMILES,hDAT+cocaine,MMP-13 inhibitor,AP ELISA ortho,D1 allo mod,Candida biofilm,D1 mod confirm,D1 no dopamine,Isoprot counter
COc1cc(C(O)CNC(C)C)cc(F)c1OC (centres undefined),n,x,x,x,x,x,x,x
CCOC(=O)c1c(C)n(Cc2ccccc2)c2ccc(OCC(O)Cn3nc(C)nc3C)cc12 (centres undefined),x,n,n,4.5,n,17284,n,5888
CC(=NCc1cccnc1)c1c(O)n(Cc2ccccc2)c(=O)[nH]c1=O,n,n,n,n,n,x,x,x
CCOC(=O)CCCCCNC(=O)c1c(O)[nH]c(=O)[nH]c1=O,n,x,x,x,x,x,x,x
CCC(=NCc1cccnc1)c1c(O)n(Cc2ccccc2)c(=O)[nH]c1=O,n,n,n,4.8,n,11204,n,2944
C[C@H]1OC[C@@H](C[N+](C)(C)C)O1,n,n,n,5.7,n,10372,x,n
C[C@@]12N[C@@H](Cc3ccccc31)c1ccccc12,n,x,x,x,x,x,x,x
CC1(C)CN=C(Nc2nc3ccccc3s2)S1,n,n,n,2.9,n,8344,n,n
